According to ChEMBL document CHEMBL3352233, “N-[6-(4-butanoyl-5-methyl-1H-pyrazol-1-yl)pyridazin-3-yl]-5-chloro-1-[2-(4-methylpiperazin-1-yl)-2-oxoethyl]-1H-indole-3-carboxamide (SAR216471), a novel intravenous and oral, reversible, and directly acting P2Y12 antagonist” (J Med Chem, 2014):
Active and inactive are the calls of the source. No cut-off for these calls is given here.

Assays:
Salmonella typhimurium [1] = test: Mutagenicity in Salmonella typhimurium by Ames II test in absence of liver S9 fraction; assay type: toxicity, organism-based; settings: salmonella enterica subsp. enterica serovar typhimurium
Salmonella typhimurium [2] = test: Mutagenicity in Salmonella typhimurium by Ames II test in presence of liver S9 fraction; assay type: toxicity, organism-based; settings: salmonella enterica subsp. enterica serovar typhimurium
[3] = Metabolic stability in human liver microsomes assessed as compound metabolism after 20 mins incubation in presence of 1 mM NADPH; assay type: ADME; settings: liver microsomes, read-out: Drug metabolism
Outline: (§1)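 Hepatic microsomal fractions are incubated with compound for 20 min with 1 mM NADPH. Result is reported as % metabolized, i.e. 100 minus % unchanged compound.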

P2Y purinoceptor 12 = P2Y purinoceptor 12 (Homo sapiens, UniProt Q9H244); test: Displacement of [33P]2MeS-ADP from P2Y12 receptor (unknown origin) transfected in CHO cells after 30 mins by scintillation counting analysis; assay type: cell-based
Sequence of P2Y purinoceptor 12 (Q9H244 whole entry): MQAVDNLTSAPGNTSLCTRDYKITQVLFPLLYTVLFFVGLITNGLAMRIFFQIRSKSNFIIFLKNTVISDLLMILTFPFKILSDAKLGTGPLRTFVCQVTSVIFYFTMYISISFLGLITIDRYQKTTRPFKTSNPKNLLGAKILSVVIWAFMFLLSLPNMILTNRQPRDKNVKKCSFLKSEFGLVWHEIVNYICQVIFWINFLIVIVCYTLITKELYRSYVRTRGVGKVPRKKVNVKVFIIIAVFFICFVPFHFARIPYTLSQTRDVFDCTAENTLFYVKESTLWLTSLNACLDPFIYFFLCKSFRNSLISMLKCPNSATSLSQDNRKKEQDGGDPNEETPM
Outline: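 P2Y12-expressing CHO cells (35 × 10³/sample) in PBS with 1 mM EDTA and 0.2% BSA are exposed to compound for 30 min. [³³P]2-MeS-ADP (0.16 nM) is then added for 15 min at 20 °C, in triplicate. Filtration separates free from bound ligand, followed by scintillation counting. Nonspecific binding uses 1 mM unlabeled ADP. IC50 comes from a four-parameter logistic fit with asymptotes fixed at 0 and 100. n = 2.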

[4] = Metabolic stability in rat liver microsomes assessed as compound metabolism after 20 mins incubation in presence of 1 mM NADPH; assay type: ADME; settings: liver microsomes, read-out: Drug metabolism; outline: as §1
[5] = Permeability across human Caco2 cells; assay type: ADME, cell-based; settings: Caco-2, read-out: permeability
Outline: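 Permeation is measured across a Caco2 cell monolayer and reported in 10⁻⁷ cm·s⁻¹.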

Rattus norvegicus = test: Ex vivo inhibition of platelet aggregation in Sprague-Dawley rat at 10 mg/kg, po after 2 hrs; assay type: functional; settings: for inhibition in vivo at 10 mg/kg: Rattus norvegicus, Sprague-Dawley, po, 2 h
Outline: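 Male Sprague−Dawley rats (250−300 g), 6 per batch, are dosed by stomach tube at 10 mL/kg of a 1 mg/mL solution in 5% glucose water containing 5% Cremophor and 3% glycofurol. At 2 h, aortic blood is drawn into 3.8% citrate (1:9) under pentobarbital. PRP is prepared at 300g for 5 min. ADP aggregation is read as the 6-min absorbance AUC and expressed as % inhibition.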

SMILES | metabolised at 20 min [3] [%] | IC50 (P2Y purinoceptor 12) [nM] | metabolised at 20 min [4] [%] | further results
CCCC(=O)c1cnn(-c2ccc(N)c(C(=O)N(C)C)c2)c1C |  |  |  | Activity (Salmonella typhimurium [1]): Non-toxic; Activity (Salmonella typhimurium [2]): Toxic
CC(=O)c1cnn(-c2ccc(NC(=O)c3cn(CC(=O)N4CCN(C)CC4)c4ccc(Cl)cc34)cc2)c1C | 40 | 143 | 47 | 
CCCC(=O)c1cnn(-c2ccc(N)c(C#N)c2)c1C |  |  |  | Activity (Salmonella typhimurium [1]): Non-toxic; Activity (Salmonella typhimurium [2]): Non-toxic
CCCC(=O)c1cnn(-c2ccc(NC(=O)c3cn(CC(=O)N4CCN(C)CC4)c4cc(F)c(Cl)cc34)cc2)c1C | 31 | 48 | 21 | Papp [5]: 1.1 ×10⁻⁶ cm/s; inhibition (Rattus norvegicus): inactive
CCCC(=O)c1cnn(-c2ccc(NC(=O)c3cn(CC(=O)N4CCN(C)CC4)c4cc(C)c(Cl)cc34)cc2)c1C | 36 | 34 | 23 | Papp [5]: 3.6 ×10⁻⁶ cm/s; inhibition in vivo at 10 mg/kg (Rattus norvegicus): 31%
CCCC(=O)c1cnn(-c2ccc(NC(=O)c3cn(CC(=O)N4CCN(C)CC4)c4ccc(C(F)(F)F)cc34)cc2)c1C | 15 | 50 | 14 | Papp [5]: 0.9 ×10⁻⁶ cm/s; inhibition in vivo at 10 mg/kg (Rattus norvegicus): 26%
CCCC(=O)c1cnn(-c2ccc(N)nn2)c1C |  |  |  | Activity (Salmonella typhimurium [1]): Non-toxic; Activity (Salmonella typhimurium [2]): Non-toxic
CCCC(=O)c1cnn(-c2ccc(NC(=O)c3cn(CC(=O)N4CCN(CC(F)F)CC4)c4ccc(C)cc34)cc2)c1C | 64 | 19 | 27 | Papp [5]: 9.3 ×10⁻⁶ cm/s
CCCC(=O)c1cnn(-c2ccc3c(c2)OCCN3)c1C |  |  |  | Activity (Salmonella typhimurium [1]): Non-toxic; Activity (Salmonella typhimurium [2]): Non-toxic
CCCC(=O)c1cnn(-c2ccc(N)c(C(N)=O)c2)c1C |  |  |  | Activity (Salmonella typhimurium [1]): Non-toxic; Activity (Salmonella typhimurium [2]): Non-toxic
CCCC(=O)c1cnn(-c2ccc(NC(=O)c3cn(CC(=O)N4CCN(C)CC4)c4cc(C)c(C)cc34)cc2)c1C.Cl | 50 | 39 | 52 | Papp [5]: 5.9 ×10⁻⁶ cm/s; inhibition in vivo at 10 mg/kg (Rattus norvegicus): 37%
CCCC(=O)c1cnn(-c2ccc(NC(=O)c3cn(CC(=O)O)c4ccc(C)cc34)cc2)c1C | 5 | 0.9 | 1 | 
CCCC(=O)c1cnn(-c2ccc(N)cn2)c1C |  |  |  | Activity (Salmonella typhimurium [1]): Non-toxic; Activity (Salmonella typhimurium [2]): Toxic
Cc1c(C(=O)CCC(F)(F)F)cnn1-c1ccc(NC(=O)c2cn(CC(=O)N3CCN(C)CC3)c3ccc(Cl)cc23)cc1 | 6 | 574 | 3 | 
CCCC(=O)c1cnn(-c2ccc(NC(=O)c3cn(CC(=O)N4CCN(CCOC)CC4)c4ccc(C)cc34)cc2)c1C | 53 | 20 | 32 | Papp [5]: 7.4 ×10⁻⁶ cm/s
CCCC(=O)c1cnn(-c2ccc(NC(=O)c3cn(CC(=O)N4CCN(C)CC4)c4cc(C)c(Br)cc34)cc2)c1C | 34 | 48 | 20 | Papp [5]: 2.8 ×10⁻⁶ cm/s; inhibition in vivo at 10 mg/kg (Rattus norvegicus): 21%
CCCC(=O)c1cnn(-c2ccc(NC(=O)c3cn(CC(=O)N4CCN(Cc5ccc(F)cc5)CC4)c4ccc(C)cc34)cc2)c1C | 63 | 12 | 27 | Papp [5]: 1.7 ×10⁻⁶ cm/s
CCC(=O)c1cnn(-c2ccc(NC(=O)c3cn(CC(=O)N4CCN(C)CC4)c4ccc(Cl)cc34)cc2)c1C | 32 | 336 | 25 | 
CCCC(=O)c1cnn(-c2ccc(NC(=O)c3cn(CC(=O)N4CCN(C)C(C)C4)c4ccc(C)cc34)cc2)c1C (stereo not given) | 65 | 27 | 45 | Papp [5]: 5.5 ×10⁻⁶ cm/s
CCCC(=O)c1cnn(-c2ccc(NC(=O)c3cn(CC(=O)NCCn4ccnc4)c4ccc(C)cc34)cc2)c1C |  | 61 |  | 
CCCC(=O)c1cnn(-c2ccc(NC(=O)c3cn(CC(=O)N4CCN(CC)CC4)c4ccc(C)cc34)cc2)c1C |  | 66 |  | 
CCCC(=O)c1cnn(-c2ccc(NC(=O)c3cn(CC(=O)NC(C)CN(C)C)c4ccc(C)cc34)cc2)c1C (stereo not given) |  | 88 |  | 
CCCC(=O)c1cnn(-c2ccc(NC(=O)c3cn(CC(=O)N4CCN(CCO)CC4)c4ccc(Cl)cc34)cc2)c1C | 14 | 11 | 6 | inhibition in vivo at 10 mg/kg (Rattus norvegicus): 22%
CCCC(=O)c1cnn(-c2ccc(NC(=O)c3cn(CC(=O)N4CCN(C)CC4)c4ccc(Cl)cc34)c(C(N)=O)c2)c1C |  | 266 |  | 
CCCC(=O)c1cnn(-c2ccc3c(c2)OCCN3C(=O)c2cn(CC(=O)N3CCN(C)CC3)c3ccc(Cl)cc23)c1C |  | 559 |  | 
CCCC(=O)c1cnn(-c2ccc(NC(=O)c3cn(CC(=O)NC4CCCN(C)C4)c4ccc(C)cc34)cc2)c1C (stereo not given) |  | 71 |  | 
CCCC(=O)c1cnn(-c2ccc(NC(=O)c3cn(CC(=O)N4CCN(CCF)CC4)c4ccc(C)cc34)cc2)c1C | 62 | 19 | 36 | Papp [5]: 8.2 ×10⁻⁶ cm/s
CCCC(=O)c1cnn(-c2ccc(NC(=O)Nc3cc(C)ccc3OCCCC(=O)O)cc2)c1C |  | 17 |  | 

SMILES | metabolised at 20 min [3] [%] | IC50 (P2Y purinoceptor 12) [nM] | metabolised at 20 min [4] [%] | further results
CCCC(=O)c1cnn(-c2ccc(NC(=O)c3cn(CC(=O)N4CCCC(N)C4)c4ccc(C)cc34)cc2)c1C (stereo not given) |  | 46 |  | 
CCCC(=O)c1cnn(-c2cnc(NC(=O)c3cn(CC(=O)N4CCN(C)CC4)c4ccc(Cl)cc34)cn2)c1C |  | 275 |  | 
CCCC(=O)c1cnn(-c2ccc(NC(=O)c3cn(CC(=O)N4CCN(CC(F)(F)F)CC4)c4ccc(C)cc34)cc2)c1C |  | 66 |  | 
CCCC(=O)c1cnn([C@H]2CC[C@H](N)CC2)c1C |  |  |  | Activity (Salmonella typhimurium [1]): Non-toxic
CCCC(=O)c1cnn(-c2ccc(NC(=O)c3cn(CC(=O)N4CCCCC4CN4CCCC4)c4ccc(C)cc34)cc2)c1C (stereo not given) |  | 100 |  | 
CCCC(=O)c1cnn(-c2ccc(NC(=O)c3cn(CC(=O)N4CCN(C)CC4)c4ccc(Cl)cc34)c(C(=O)O)c2)c1C |  | 75 |  | 
CCOC(=O)c1c(C)nn(-c2ccc(C(=O)NCc3ccccc3OC)cc2)c1C |  | 1540 |  | 
CCCC(=O)c1cnn(-c2ccc(NC(=O)c3cn(CC(=O)OC)c4ccc(C)cc34)cc2)c1C |  | 93 |  | 
CCCC(=O)c1cnn(-c2ccc(NC(=O)c3c(C)n(CC(=O)O)c4ccc(C)cc34)cc2)c1C |  | 84 |  | 
CCCC(=O)c1cnn(-c2ccc(OC(=O)c3cn(CC(=O)N4CCN(C)CC4)c4ccc(Cl)cc34)cc2)c1C |  | 480 |  | 
CCCC(=O)c1cnn(-c2ccc(NC(=O)c3cn(CC(=O)N4CCN(C)CC4)c4ccc(OC)cc34)cc2)c1C | 68 | 22 | 63 | 
CCCC(=O)c1cnn(-c2ccc(NC(=O)c3cn(CC(=O)O)c4cc(C)c(C)cc34)cc2)c1C | 4 | 5.1 | 2 | 
CCCC(=O)c1cnn(-c2ccc(NC(=O)c3cn(CC(=O)NCCN(C)C)c4ccc(C)cc34)cc2)c1C |  | 92 |  | 
CCCC(=O)c1cnn(-c2ccc(NC(=O)c3cn(CC(=O)N4CCN(CC(=O)N(C)C)CC4)c4ccc(Cl)cc34)cc2)c1C | 28 | 11 | 7 | inhibition (Rattus norvegicus): inactive
CCCC(=O)c1cnn(-c2ccc(NC(=O)c3cn(CC(=O)N4CC(C)N(C)C(C)C4)c4ccc(C)cc34)cc2)c1C (stereo not given) |  | 28 |  | 
CCCC(=O)c1cnn(-c2ccc(NC(=O)c3cn(CC(=O)N4CCN(CCO)CC4)c4ccc(C)cc34)cc2)c1C | 16 | 41 | 17 | Papp [5]: 0.2 ×10⁻⁶ cm/s
CCCC(=O)c1cnn(-c2ccc(NC(=O)c3cn(CCC(=O)O)c4ccc(C)cc34)cc2)c1C |  | 7 |  | 
CCCC(=O)c1cnn(-c2ccc(NC(=O)c3cn(CC(=O)N4CCN(C(C)C)CC4)c4ccc(C)cc34)cc2)c1C |  | 82 |  | inhibition in vivo at 10 mg/kg (Rattus norvegicus): 15%
CCCC(=O)c1cnn(-c2ccc(N(C)C(=O)c3cn(CC(=O)O)c4ccc(C)cc34)cc2)c1C |  | 304 |  | 
CCCC(=O)c1cnn(-c2ccc(NC(=O)c3cn(CC(=O)N4CCN(C)CC4)c4ccc(C#N)cc34)cc2)c1C |  | 76 |  | 
CCCC(=O)c1cnn(-c2ccc(NC(=O)n3cc(CCCC(=O)O)c4ccc(C)cc43)cc2)c1C |  | 47 |  | 
CCCC(=O)c1cnn(-c2ccc(NC(=O)c3cn(CC(=O)N4CCC(NC)C4)c4ccc(C)cc34)cc2)c1C (stereo not given) |  | 94 |  | 
CCCC(=O)c1cnn(-c2ccc(NC(=O)c3cn(CC(=O)N4C[C@@H]5C[C@@H](O)CN5C[C@@H]4C)c4ccc(C)cc34)cc2)c1C | 61 | 15 | 25 | 
CCCC(=O)c1cnn(-c2ccc(NC(=O)c3cn(CC(=O)N4C[C@@H]5C[C@H]4CN5)c4ccc(C)cc34)cc2)c1C |  | 86 |  | 
CCCC(=O)c1cnn(-c2ccc(NC(=O)c3cn(CC(=O)N4CC5CN(C)CC5C4)c4ccc(C)cc34)cc2)c1C (stereo not given) |  | 33 |  | 
CCCC(=O)c1cnn(-c2ccc(NC(=O)c3cn(CC(=O)N4CC5CNCC5C4)c4ccc(C)cc34)cc2)c1C (stereo not given) |  | 106 |  | 
CCCC(=O)c1cnn(-c2ccc(NC(=O)c3cn(CCCC(=O)O)c4ccc(C)cc34)cc2)c1C |  | 24 |  | 
